Key:
[1] = Cytotoxicity against african green monkey Vero cells after 72 hrs by XTT assay; type: cell-based; conditions: chlorocebus sabaeus
How it was run: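 Vero cells (10⁴ cells/well; DMEM, 5% FBS, 37 °C, 5% CO2) exposed to a range of compound concentrations for 72 h. XTT (2.5 mg/mL final) added with PMS 32 µg/mL, 4 h incubation, absorbance read at 492 nm with 620 nm reference. CC50 obtained by linear regression of dose-response curves; acyclovir included.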

[2] = test system: Human alphaherpesvirus 1; assay: Antiviral activity against Herpes simplex viruses 1 infected in vero cells assessed as inhibition of viral replication at 50 uM after 72 hrs by XTT assay; type: functional; conditions: Human alphaherpesvirus 1, Vero
How it was run: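 Vero monolayers (10⁴ cells/well) infected with HSV-1 at 100 CCID50/well for 1 h. Inoculum removed, cells washed, medium with 50 µM compound added; acyclovir 50 µM as control. After 72 h XTT/PMS added to measure protection from virus-induced cytopathic effect. Means of triplicate experiments.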

[3] = Selectivity index, ratio of CC50 for african green monkey vero cells to IC50 for Herpes simplex viruses 1; type: functional
How it was run: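 Selectivity index computed as CC50 (XTT assay in Vero cells, 72 h) divided by IC50 (plaque number reduction against HSV-1 in Vero cells).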

[4] = test system: Human alphaherpesvirus 1; assay: Antiviral activity against 5 MOI Herpes simplex viruses 1 infected in vero cells after 24 hrs by viral plaque number reduction assay; type: functional, organism-based; conditions: Human alphaherpesvirus 1, Vero
How it was run: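 Vero cells in 6-well plates infected with HSV-1 at MOI 5 for 1 h at 37 °C, then treated with test compounds. After 24 h infected cells lysed, supernatant harvested and titred by plaque assay. IC50 = concentration inhibiting 50% of plaque formation versus untreated controls. Acyclovir positive control. Triplicate independent experiments.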

Row | SMILES | CC50 at 72 h [1] | inhibition at 50 µM [2] | Ratio CC50/IC50 [3] | IC50 [4]
1 | Cc1c(C(=O)NNS(=O)(=O)c2ccccc2)nnn1Nc1ccccc1 | 1510 µM | 79% | 80 | 19 µM
2 | Cc1ccc(S(=O)(=O)NNC(=O)c2nnn(Nc3ccccc3)c2C)cc1 | – | 37% | – | –
3 | COc1ccc(S(=O)(=O)NNC(=O)c2nnn(Nc3ccccc3)c2C)cc1 | – | 54% | – | –
4 | Cc1ccc(S(=O)(=O)NNC(=O)c2nnn(Nc3ccc(F)cc3)c2C)cc1 | 1270 µM | 88% | 974 | 1.3 µM
5 | Cc1c(C(=O)NNS(=O)(=O)c2ccccc2)nnn1Nc1ccc(Cl)cc1 | – | 57% | – | –
6 | Cc1c(C(=O)NNS(=O)(=O)c2ccccc2)nnn1Nc1ccc(Br)cc1 | – | 31% | – | –
7 | Cc1ccc(S(=O)(=O)NNC(=O)c2nnn(Nc3ccc(Br)cc3)c2C)cc1 | – | 69% | – | –
8 | COc1ccc(S(=O)(=O)NNC(=O)c2nnn(Nc3ccc(Br)cc3)c2C)cc1 | 971 µM | 77% | 26 | 37 µM
9 | Cc1c(C(=O)NNS(=O)(=O)c2ccccc2)nnn1Nc1cc(Cl)ccc1Cl | 1170 µM | 71% | 932 | 1.26 µM
10 | Nc1nc2c(ncn2COCCO)c(=O)[nH]1 [ACYCLOVIR] | 860 µM | 95% | 869 | 0.99 µM

Source: ChEMBL document CHEMBL1681787, “Synthesis and anti-HSV-1 activity of new 1,2,3-triazole derivatives” (Bioorg Med Chem, 2011)
